This is an account of results in PubChem BioAssay.

A short description of assay [1]: inhibitors of TNFa-induced NFkB p65 translocation, primary screen, imaging, HUVEC, MLSMR starter and 10KST1 sets (AID 438;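 active = inhibition above 20% together with a positive visual image hit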;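 note: compound added about 3h40 before a 20 min TNFalpha stimulation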;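 for inhibition: signal is the nuclear over cytoplasmic p65 intensity ratio per well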). The following applies: HUVEC TNFa-induced p65 nuclear translocation; cell count: measured here: nuclei count (cytotoxicity indicator), at 2.08 µM; inhibition: at 2 µM, stronger effect = higher value, 0% TNFa-plus-vehicle, 100% no-TNFa wells.
A short description of assay [2]: reduction of polyQ htt aggregates in cells – imaging, exon1htt(103Q)mCFP cells, high-content imaging, primary screen (AID 483;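 active = visual image review flags a hit and inhibition of aggregation exceeds 20%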;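 note: compound exposure lasted 3 days before fixation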;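 for nuclei count: percent of the per-plate median nuclei count of sample wells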). The following applies: exon1htt(103Q)mCFP cell line, aggregate imaging, at 2 µM; inhibition of aggregation: stronger effect = higher value; nuclei count: measured here: cell count, toxicity.
The nature of assay [3]: endothelial E-selectin expression blockers – imaging, HUVEC, immunofluorescence, MLSMR starter and 10KST1 sets, primary screen (AID 487;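 active = visually confirmed hit in the image check and inhibition above 20%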;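 for inhibition: signal is fraction of cell area covered by stained E-selectin grains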;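 for nuclei count: 100% = median nuclei count of all wells on the same plate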). The following applies: HUVEC TNFalpha-induced E-selectin immunofluorescence imaging, at 2 µM; inhibition: stronger effect = higher value; nuclei count: measured here: cell number, toxicity.
Assay [4] deals with Voltage-gated potassium channel subunit beta-2 (Rattus norvegicus) (UniProt P62483). Kind of assay: inhibitors of rat Kvbeta2 reductase activity – biochemical, NADPH fluorescence, primary screen (AID 622;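 active = fluorescence slope higher than the sample average by over 3 SD, cut at about -0.22 in these data, passing the limit was not always enough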;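 note: slope of raw intensity against log time taken from 70 to 1610 s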). The following applies: recombinant KvBeta, 4-cyanobenzaldehyde reduction, at 10 µM, stronger effect = higher value.
Assay [5] has the same target. Put plainly: enhancers of rat Kvbeta2 NADPH turnover – biochemical, NADPH fluorescence, primary screen (AID 623;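 active = NADPH fluorescence slope more negative than the mean of all samples by about 3 SD, 99.7% confidence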;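 note: fluorescence intensity change per second fitted from 20 to 320 s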). The following applies: Recombinant KvBeta, NADPH fluorescence decrease slope, 10 min; at 10 µM; stronger effect = lower value.
Assay [6] addresses Muscarinic acetylcholine receptor M4 (Homo sapiens) (UniProt P08173). Put plainly: M4-linked GIRK flux change, two-sided – cell-based, HEK293 M4/GIRK, thallium flux, BTC-AM, M4 allosteric agonist project, primary screen (AID 625;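 active = fluorescence slope after compound addition differing from the mean of all tested samples at 99.7% confidence, mostly higher but some lower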;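 note: thallium influx through GIRK channels coupled to M4 in HEK293 cells with BTC-AM dye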). Particulars: at 10 µM, actives lie on both sides. Summed up:
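Material – HEK293 cells with M4 receptor and GIRK channels · Buffer or medium – pH 7.3 thallium assay buffer · Doses – one dose, 10 µM final · Timing – cells overnight at 37 °C, BTC-AM loading 1 h, reads 2 min total · Measured by – kinetic fluorescence with BTC-AM dye · Controls – carbachol and DMSO controls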

Assay [7] in a line: blockers of RIG-like receptor reporter activation – cell-based, Sendai virus stimulus, luciferase, 10K MLSCN set, TLR/RLR signaling modifier project, primary screen (AID 602276).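 Note: firefly luciferase from ISG56 promoter only with Renilla not read in this screen; 0% = Sendai virus plus DMSO and 100% = medium plus DMSO without virus.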 Particulars: HEK293 RL24 IRF3 luciferase reporter, at 10 µM, stronger effect = higher value.
Assay [8] is described as follows: TLR3 IRF3 reporter activation blockers – cell-based, poly I:C stimulus, luciferase, 10K MLSCN set, primary screen (AID 602277;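 active = inhibition of the reporter signal at or above 50%; inactive = inhibition below 50%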). Particulars: HEK293-TLR3 RL24 IRF3 luciferase reporter, at 10 µM, stronger effect = higher value.

Activity calls are given as the source filed them.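 Rule for the calls, unless noted: active = inhibition at or above 50% at 10 µM; inactive = inhibition below 50%.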

Sequence of Voltage-gated potassium channel subunit beta-2 (Rattus norvegicus) (P62483 whole entry, looked up): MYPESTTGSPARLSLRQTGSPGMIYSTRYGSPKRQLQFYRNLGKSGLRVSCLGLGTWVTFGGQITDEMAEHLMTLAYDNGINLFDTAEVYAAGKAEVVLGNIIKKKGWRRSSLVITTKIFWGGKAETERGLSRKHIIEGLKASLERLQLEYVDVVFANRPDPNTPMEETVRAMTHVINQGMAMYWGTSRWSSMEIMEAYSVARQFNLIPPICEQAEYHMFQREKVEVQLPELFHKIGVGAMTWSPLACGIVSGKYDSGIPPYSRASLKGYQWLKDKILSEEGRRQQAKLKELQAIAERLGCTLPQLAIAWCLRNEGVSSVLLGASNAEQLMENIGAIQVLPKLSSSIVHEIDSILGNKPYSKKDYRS
Sequence of Muscarinic acetylcholine receptor M4 (Homo sapiens) (P08173 whole entry, looked up): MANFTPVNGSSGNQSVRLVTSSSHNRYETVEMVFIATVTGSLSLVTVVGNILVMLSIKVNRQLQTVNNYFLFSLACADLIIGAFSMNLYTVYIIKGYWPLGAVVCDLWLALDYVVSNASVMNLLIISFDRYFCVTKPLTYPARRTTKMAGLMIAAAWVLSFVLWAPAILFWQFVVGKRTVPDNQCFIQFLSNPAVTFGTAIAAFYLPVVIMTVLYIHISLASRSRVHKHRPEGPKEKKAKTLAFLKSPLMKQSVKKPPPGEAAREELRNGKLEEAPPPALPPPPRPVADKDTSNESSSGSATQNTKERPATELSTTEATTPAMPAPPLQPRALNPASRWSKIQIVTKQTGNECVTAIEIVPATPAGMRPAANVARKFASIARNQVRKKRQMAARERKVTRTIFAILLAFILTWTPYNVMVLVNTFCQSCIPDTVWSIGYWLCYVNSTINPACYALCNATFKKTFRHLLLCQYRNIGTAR

Broadly, the inhibition is the drop in the measured response relative to a control, in per cent. Turning to `O=C(Nc1ccc(N2CCOCC2)cc1)Nc1ccc2nc(-c3ccco3)c(-c3ccco3)nc2c1`, in assay [1], the cell count came out at 695. Besides, the inhibition in assay [1] is -0.7% (inactive); in assay [3], -177% (inactive); in assay [7], 38.7% (inactive); in assay [8], 0.682% (inactive). In addition, the inhibition of aggregation in assay [2] is -8.6% (inactive). Further, the results for the nuclei count in assay [2] and in assay [3] were 98.1% and 140%, respectively. Also, the fluorescence slope in assay [4] was -0.516 (inactive); in assay [6] it was 0.00225 (inactive). Also, in assay [5], the NADPH fluorescence slope was -5.3e-05 (inactive).
For `Cc1ccc(C)n1NC(=O)c1ccco1`, the cell count in assay [1] worked out at 692. Also, the inhibition is -4.7% (inactive) in assay [1], -19.2% (inactive) in assay [3], 9.01% (inactive) in assay [7] and 14.3% (inactive) in assay [8]. Besides, the inhibition of aggregation in assay [2] is 0% (inactive). The nuclei count in assay [2] is 94.1%; in assay [3], 109%. Besides, the fluorescence slope in assay [4] was -0.567 (inactive); in assay [6], 0.00521 (inactive). Moreover, in assay [5], the NADPH fluorescence slope is -1.3e-05 (inactive).
In the case of `Cc1cc2ncn(C(=O)N3CCOCC3)c2cc1C`, in assay [1], the cell count turned out to be 309. For the same compound, the inhibition in assay [1] is -2.5% (inactive); in assay [3], -61.7% (inactive); in assay [7], 4.38% (inactive); in assay [8], 3.06% (inactive). Moreover, in assay [2], the inhibition of aggregation was 27.9% (inactive). Moreover, the nuclei count is 97.2% in assay [2] and 122% in assay [3]. Also, the fluorescence slope in assay [4] is -0.572 (inactive); in assay [6], 0.00619 (inactive). For the same compound, the NADPH fluorescence slope in assay [5] was -3.6e-05 (inactive).
As to `CCCn1c2c(c(O)c(C(=O)Nc3ccc(C)cn3)c1=O)CCCC2`, the cell count in assay [1] stood at 483. Besides, the inhibition was 9.8% (inactive) in assay [1], -7.5% (inactive) in assay [3], 6.86% (inactive) in assay [7] and 10.7% (inactive) in assay [8]. In addition, the inhibition of aggregation in assay [2] is -6.3% (inactive). Besides, the nuclei count was found to be 96.3% in assay [2] and 91.3% in assay [3]. Further, the fluorescence slope in assay [4] is -0.546 (inactive); in assay [6], 0.00777 (inactive). Moreover, in assay [5], the NADPH fluorescence slope was -6e-05 (inactive).
Turning to `O=C(CCSc1nnc(-c2ccncc2)o1)Nc1ccccc1`, the cell count in assay [1] amounted to 680. The inhibition in assay [1] is -3.9% (inactive); in assay [3] it was -26.7% (inactive); in assay [7], 1.76% (inactive); in assay [8] it was 12.2% (inactive). The inhibition of aggregation in assay [2] is 1% (inactive). In addition, the nuclei count was 107% in assay [2] and 114% in assay [3]. The fluorescence slope in assay [4] was -0.512 (inactive); in assay [6], 0.0061 (inactive). Moreover, the NADPH fluorescence slope in assay [5] is -6.6e-05 (inactive).
Regarding `COCCNC(=O)CSc1nc(-c2ccc(OC)c(OC)c2)cc(C(F)(F)F)n1`, the cell count in assay [1] is 430. Moreover, the inhibition in assay [1] was 3.4% (inactive); in assay [3], -34.3% (inactive); in assay [7], 17.7% (inactive); in assay [8] it was 14.6% (inactive). In addition, the inhibition of aggregation in assay [2] was -8.2% (inactive). Also, the nuclei count in assay [2] was 104%; in assay [3], 115%. The fluorescence slope in assay [4] is -0.445 (inactive); in assay [6], 0.00332 (inactive). In addition, in assay [5], the NADPH fluorescence slope is -0.000127 (inactive).
Take `Cc1ccc(S(=O)(=O)NCCC(=O)OCn2nnc3ccccc3c2=O)cc1`: the cell count in assay [1] is 603. Also, the inhibition in assay [1] was -0.8% (inactive); in assay [3] it was -272% (inactive); in assay [7], 15.2% (inactive); in assay [8], 28% (inactive). In addition, the inhibition of aggregation in assay [2] is 5% (inactive). The nuclei count in assay [2] was found to be 102%; in assay [3], 119%. Besides, the fluorescence slope in assay [4] was -0.454 (inactive); in assay [6] it was 0.00588 (inactive). In assay [5], the NADPH fluorescence slope is -4.9e-05 (inactive).
Take `COc1cc(NC(=O)c2ccco2)c(OC)cc1NC(=O)CCC(=O)Nc1cc(C)cc(C)c1`: the cell count in assay [1] stood at 534. The inhibition in assay [1] was -0.3% (inactive); in assay [3], 26.4% (inactive); in assay [7], 16% (inactive); in assay [8] it was 27.3% (inactive). Besides, in assay [2], the inhibition of aggregation is 18.3% (inactive). The nuclei count in assay [2] was determined as 72.2%; in assay [3], 68.3%. Further, the fluorescence slope in assay [4] was -0.279 (inactive); in assay [6], 0.00626 (inactive). Moreover, the NADPH fluorescence slope in assay [5] was 6.9e-06 (inactive).
Regarding `Nc1nnc(-c2ccccc2)c(-c2ccccc2)n1`, the cell count in assay [1] was 676. Also, the inhibition in assay [1] is -2.1% (inactive); in assay [3], -71.1% (inactive); in assay [7], 0.988% (inactive); in assay [8], 14.6% (inactive). Besides, the inhibition of aggregation in assay [2] is 26.8% (inactive). Besides, the nuclei count came to 83.9% in assay [2] and 111% in assay [3]. For the same compound, the figures for the fluorescence slope in assay [4] and in assay [6] were -0.522 (inactive) and 0.00428 (inactive), respectively. Further, the NADPH fluorescence slope in assay [5] was -3.6e-05 (inactive).
In the case of `CC(=O)Nc1ccc(S(=O)(=O)N2CCN(C(C)CCc3ccccc3)CC2)cc1` (centres undefined), the cell count in assay [1] worked out at 440. Besides, the inhibition in assay [1] was 0% (inactive); in assay [3] it was 1.2% (inactive); in assay [7], 7.51% (inactive); in assay [8], 20.1% (inactive). In addition, in assay [2], the inhibition of aggregation was 2.6% (inactive). In addition, the nuclei count in assay [2] came to 69.7%; in assay [3], 96.1%. The results for the fluorescence slope in assay [4] and in assay [6] were -0.538 (inactive) and 0.00422 (inactive), respectively. Besides, the NADPH fluorescence slope in assay [5] was -6.4e-05 (inactive).
In the case of `O=C1c2ccccc2C(=O)N1Cc1nc2ccccc2c(=O)n1CCN1CCOCC1`, the cell count in assay [1] stood at 383. In addition, the inhibition in assay [1] was -10.3% (inactive); in assay [3], -48.6% (inactive); in assay [7], 14.9% (inactive); in assay [8], 12.8% (inactive). The inhibition of aggregation in assay [2] was -11.3% (inactive). Moreover, the nuclei count in assay [2] turned out to be 85.7%; in assay [3], 160%. The fluorescence slope was -0.521 (inactive) in assay [4] and 0.0047 (inactive) in assay [6]. The NADPH fluorescence slope in assay [5] is 1.6e-05 (inactive).
For `CCCOc1ccc([C@@H]2C3CN(C(=O)OCC)CC=C3C(C#N)=C(N)C2(C#N)C#N)cc1OC` (some centres undefined), the cell count in assay [1] was 743. The inhibition in assay [1] is -23.3% (inactive); in assay [3] it was -44.9% (inactive); in assay [7], 11% (inactive); in assay [8], -2.37% (inactive). Besides, in assay [2], the inhibition of aggregation is 14.7% (inactive). For the same compound, the nuclei count in assay [2] was determined as 102%; in assay [3], 112%. Also, the results for the fluorescence slope in assay [4] and in assay [6] were -0.237 (inactive) and 0.00528 (inactive), respectively. Also, in assay [5], the NADPH fluorescence slope was -2.5e-05 (inactive).
On to `CCC1(CC)NC(=O)NC1=O`, for which the cell count in assay [1] is 665. Further, the inhibition in assay [1] was 2.2% (inactive); in assay [3], 12.8% (inactive); in assay [7], 16.7% (inactive); in assay [8], 8.56% (inactive). Besides, in assay [2], the inhibition of aggregation is -5.3% (inactive). The nuclei count is 89.9% in assay [2] and 106% in assay [3]. Further, the figures for the fluorescence slope in assay [4] and in assay [6] were -0.588 (inactive) and 0.00419 (inactive), respectively. Besides, in assay [5], the NADPH fluorescence slope is -8.1e-05 (inactive).
In the case of `CCOC(=O)c1cccc(NC(=O)CCn2nnc3ccccc32)c1`, the cell count in assay [1] worked out at 341. For the same compound, the inhibition is 1.2% (inactive) in assay [1], -4.7% (inactive) in assay [3], 18.4% (inactive) in assay [7] and 8.84% (inactive) in assay [8]. For the same compound, in assay [2], the inhibition of aggregation is 4.8% (inactive). Besides, the nuclei count in assay [2] came to 112%; in assay [3], 118%. For the same compound, the fluorescence slope in assay [4] was -0.457 (inactive); in assay [6] it was 0.00454 (inactive). For the same compound, in assay [5], the NADPH fluorescence slope was -2.8e-05 (inactive).
